The text below walks through data of ChEMBL document CHEMBL1130115 (J Med Chem, 1997).

Bounds are passed on as bounds.

The target in experiment [1] is Adenosine receptor A2a (Rattus norvegicus) (UniProt P30543). Description: Displacement of specific [3H]-CGS- 21680 binding at Adenosine A2A receptor in rat striatal membranes at the concentration of 10e-4 M. The settings on record: Membrane. It is filed as cell membranes. The procedure, abridged:
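[3H]CGS 21680 binding to rat striatal membranes, with adenosine deaminase (3 units/mL) during preparation, 30 min 30 °C preincubation and incubation. Reported as % of specific binding displaced at 10^-4 M.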

Experiment [2] concerns the target T1, Adenosine receptor A1 (Rattus norvegicus) (UniProt P25099).
T1 sequence (whole entry): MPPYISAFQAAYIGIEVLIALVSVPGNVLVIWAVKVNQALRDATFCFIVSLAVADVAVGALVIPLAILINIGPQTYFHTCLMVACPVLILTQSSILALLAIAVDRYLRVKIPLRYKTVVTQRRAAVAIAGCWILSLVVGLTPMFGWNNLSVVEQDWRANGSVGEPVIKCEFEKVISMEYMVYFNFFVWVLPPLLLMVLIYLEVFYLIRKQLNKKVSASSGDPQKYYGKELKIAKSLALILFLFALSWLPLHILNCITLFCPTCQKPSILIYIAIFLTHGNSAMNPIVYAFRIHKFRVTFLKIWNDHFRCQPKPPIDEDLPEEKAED
Description: Displacement of specific [3H](R)-PIA binding at Adenosine A1 receptor from rat brain membranes. It is filed as cell membranes. More on the design: concentration or dose not given beside the values. The settings on record: Membrane; concentration not given here.

In experiment [3] the target is T1, Adenosine receptor A1 (Rattus norvegicus). Description: Displacement of specific [3H](R)-PIA binding at Adenosine A1 receptor from rat brain membranes at the concentration of 10e-4 M. Particulars: Membrane. It is filed as cell membranes. The procedure, abridged: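 [3H](R)-PIA binding to rat cerebral cortex membranes with adenosine deaminase (3 units/mL) present in preparation, 30 min 30 °C preincubation and incubation. Result given as % of specific binding displaced at 10^-4 M.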

The target in experiment [4] is Adenosine receptor A2a (Rattus norvegicus) (UniProt P30543). Description: Displacement of specific [3H]-CGS- 21680 binding at adenosine A2A receptor in rat striatal membranes. It is filed as cell membranes. More on the design: concentration or dose not given beside the values. The settings on record: Membrane; concentration not given here.
Experiment [5] concerns the target Adenosine receptor A2a (Rattus norvegicus, UniProt P30543). Description: Displacement of specific [3H]-CGS- 21680 binding at Adenosine A2A receptor in rat striatal membranes. It is filed as cell membranes, Membrane.
In experiment [6] the target is T2, Adenosine receptor A3 (Homo sapiens) (UniProt P0DMS8).
T2 sequence (whole entry): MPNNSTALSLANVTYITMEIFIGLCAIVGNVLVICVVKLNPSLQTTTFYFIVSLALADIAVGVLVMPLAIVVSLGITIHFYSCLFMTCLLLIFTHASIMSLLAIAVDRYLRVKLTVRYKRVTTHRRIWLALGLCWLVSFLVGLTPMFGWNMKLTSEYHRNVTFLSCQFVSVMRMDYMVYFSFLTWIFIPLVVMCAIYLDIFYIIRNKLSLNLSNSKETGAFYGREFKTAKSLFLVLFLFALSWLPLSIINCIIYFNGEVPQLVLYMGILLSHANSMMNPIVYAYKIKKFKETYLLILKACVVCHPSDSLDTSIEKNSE
As to the kind of experiment: Displacement of [125I]AB-MECA binding at human Adenosine A3 receptor at 10e-7 M. The procedure, abridged:
(§1)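 Nonspecific binding defined with 100 µM (R)-PIA. Compounds dissolved in DMSO, ≤2% in assay. Stopped by rapid filtration over GF/B filters with three buffer rinses; result given as % specific binding displaced at the stated concentration.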

The target of experiment [7] is T2, Adenosine receptor A3 (Homo sapiens). As to the kind of experiment: Displacement of [125I]AB-MECA binding at human Adenosine A3 receptor at 10e-5 M. The essentials:
as §1

Experiment [8] addresses T3, Adenosine receptor A3 (Homo sapiens, UniProt P0DMS8).
T3 sequence (P0DMS8 whole entry): T2 sequence (whole entry)
Description: Displacement of specific [125I]AB-MECA binding at human adenosine A3 receptor.

The target in experiment [9] is T4, Adenosine receptor A1 (Rattus norvegicus, UniProt P25099).
T4 sequence (P25099 whole entry): T1 sequence (whole entry)
Description: Displacement of specific [3H](R)-PIA binding at adenosine A1 receptor from rat brain membranes. It is filed as cell membranes, Membrane.

The species entered for experiment [10] is Homo sapiens. Description: Selectivity ratio measured as the Ki value of rat A1 receptor to that of hA3 receptor.

Sequence of Adenosine receptor A2a (Rattus norvegicus) (P30543 whole entry): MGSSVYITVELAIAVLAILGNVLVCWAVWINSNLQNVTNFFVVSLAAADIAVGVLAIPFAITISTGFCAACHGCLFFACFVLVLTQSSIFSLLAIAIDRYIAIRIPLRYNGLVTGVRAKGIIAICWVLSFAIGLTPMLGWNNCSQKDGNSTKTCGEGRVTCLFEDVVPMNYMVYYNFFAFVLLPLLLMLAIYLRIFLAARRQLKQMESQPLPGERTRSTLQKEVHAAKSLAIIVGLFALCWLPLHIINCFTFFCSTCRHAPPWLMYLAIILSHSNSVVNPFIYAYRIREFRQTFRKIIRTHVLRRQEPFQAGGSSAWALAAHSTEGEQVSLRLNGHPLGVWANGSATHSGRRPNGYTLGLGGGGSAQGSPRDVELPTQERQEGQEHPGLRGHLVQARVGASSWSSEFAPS
Sequence of Adenosine receptor A2a (P30543 whole entry): as above

In experiment [1], `CCOC(=O)C1=C(c2ccccc2)N=C(C)/C(=C(/O)OCc2ccccc2)C1C#Cc1ccccc1` (centres undefined) returned a Displacement of less than 10%. In experiment [2], this molecule showed an inhibition of 24%.
Turning to `C=CCO/C(O)=C1\C(C)=NC(c2ccccc2)=C(C(=O)OCC)C1/C=C/c1ccc([N+](=O)[O-])cc1` (centres undefined), the Displacement in [3] is less than 10%. Moreover, the inhibition in experiment [4] is 15%.
Turning to `CCOC(=O)C1=C(c2ccccc2)N=C(C)/C(=C(/O)OCC)C1C#Cc1ccc([N+](=O)[O-])cc1` (centres undefined), the inhibition in experiment [4] stood at 24%.
With `CCO/C(O)=C1\C(C)=NC(c2ccccc2)=C(C(=O)OCc2ccc([N+](=O)[O-])cc2)C1C#Cc1ccccc1` (centres undefined), the Displacement in experiment [1] is less than 10%. Moreover, in experiment [2], the inhibition stood at 29%.
In turn, `CCNC(=O)C1=C(c2ccccc2)N=C(C)/C(=C(/O)OCC)C1C#Cc1ccccc1` (centres undefined) came in with an inhibition in experiment [4] of 47%.
With `CCO/C(O)=C1\C(C)=NC(c2ccccc2)=C(C(=O)OCc2cc([N+](=O)[O-])cc([N+](=O)[O-])c2)C1C#Cc1ccccc1` (centres undefined), the results for the inhibition in experiment [2] and in [4] were 20% and 40%, respectively.
On to `CCO/C(O)=C1\C(C)=NC(c2ccccc2)=C(C(=O)OCc2ccc(C(=O)OCC(Cl)(Cl)Cl)cc2)C1C#Cc1ccccc1` (centres undefined), for which the inhibition in [2] came out at 33%; in experiment [4], 11%.
`CCOC(=O)C1=C(c2ccccc2)N=C(C)/C(=C(/O)OCC)C1c1ccncc1` (centres undefined) had a Ki in experiment [5] of 44.7 µM.
For `CCO/C(O)=C1\C(C)=NC(c2ccccc2)=C(C(=O)OCc2ccc(C)cc2)C1C#Cc1ccccc1` (centres undefined), in [3], the Displacement is less than 10%. In addition, the inhibition in [4] was 17%.
As for `CCO/C(O)=C1\C(C)=NC(c2ccccc2)=C(C(=O)OCc2ccccc2C)C1C#Cc1ccccc1` (centres undefined), the inhibition in [2] was 16%; in [4] it was 13%.
Regarding `CCO/C(O)=C1\C(C)=NC(c2ccccc2)=C(C(=O)OCc2cccc(C)c2)C1C#Cc1ccccc1` (centres undefined), in [3], the Displacement was less than 10%. Also, the inhibition in [4] was 16%.
With `CCNC(=O)C1=C(c2ccccc2)N(COCC)C(C)=C(C(=O)OCC)C1C#Cc1ccccc1` (centres undefined), the inhibition in experiment [4] was 35%.
As to `CCOC(=O)C1=C(c2ccccc2)N=C(C)/C(=C(/O)OCC)C1c1ccccn1` (centres undefined), in experiment [4], the inhibition amounted to 25%.
Still for that read-out and setting: in the case of `CCOC(=O)C1=C(c2ccccc2)N=C(C)/C(=C(/O)OCC)C1C#Cc1ccccc1` (centres undefined) it was 26%; in that of `CCOC(=O)C1=C(c2ccccc2)N=C(C)/C(=C(/O)OCC)C1c1cccs1` (centres undefined), 36%.
As for `CCOC(=O)C1=C(C)N(COC)C(c2ccccc2)=C(C(=O)OCC[Si](C)(C)C)C1C#Cc1ccccc1` (centres undefined), the Displacement in experiment [3] is less than 10%. In [4], this molecule came in with an inhibition of 27%.
Consider `CCO/C(O)=C1\C(C)=NC(c2ccccc2)=C(C(=O)OCc2ccc(C(=O)NCCN)cc2)C1C#Cc1ccccc1` (centres undefined), for which the figures for the inhibition in experiment [2] and in experiment [4] were 68% and 39%, respectively. For the same molecule, the Displacement in [6] is less than 10%.
In experiment [5], `CCOC(=O)C1=C(c2ccccc2)N=C(C)/C(=C(/O)SCC)C1C#Cc1ccccc1` (centres undefined) showed a Ki of 5.15 µM.
In [4], `CCO/C(O)=C1\C(C)=NC(c2ccccc2)=C(C(=O)OCC(OC)c2ccccc2)C1C#Cc1ccccc1` (centres undefined) yielded an inhibition of 33%.
On the same count and under the same terms, the figure for `CCO/C(O)=C1\C(C)=NC(c2ccccc2)=C(C(=O)OC(C)(C)C)C1C#Cc1ccccc1` (centres undefined) is 27%.
The molecule `CCOC(=O)C1=C(c2ccccc2)N=C(C)/C(=C(/O)OCC)C1C#Cc1cccc(C)c1` (centres undefined) showed a Displacement in experiment [1] of less than 10%. In experiment [2], this molecule yielded an inhibition of 41%.
In [4], `CCOC(=O)C1=C(C(F)(F)F)N=C(C)/C(=C(/O)OCC)C1C#Cc1ccccc1` (centres undefined) showed an inhibition of 25%.
As for `CCO/C(O)=C1\C(C)=NC(c2ccccc2)=C(C(=O)OCCc2ccccc2)C1C#Cc1ccccc1` (centres undefined), the Displacement in [3] and in experiment [1] was less than 10% throughout.
As for `CCO/C(O)=C1\C(C)=NC(c2ccccc2)=C(C(=O)OCc2cccc([N+](=O)[O-])c2)C1C#Cc1ccccc1` (centres undefined), the Displacement in experiment [1] is less than 10%. Further, the inhibition in [2] was 28.2%.
The molecule `CCOC(=O)C1=C(C)N=C(C)/C(=C(/O)OCC)C1c1cccs1` (centres undefined) registered an inhibition in experiment [4] of 25%.
`CCO/C(O)=C1\C(C)=NC(c2ccccc2)=C(C(=O)O)C1C#Cc1ccccc1` (centres undefined) came in with an inhibition in [4] of 16%. The molecule further yielded a Displacement in [7] of less than 10%.
In turn, `CCOC(=O)C1=C(c2ccccc2)N=C(C)/C(=C(/O)OCC)C1c1cccnc1` (centres undefined) registered an inhibition in experiment [4] of 40%.
On to `CCO/C(O)=C1\C(C)=NC(c2ccccc2)=C(C(=O)OCc2cc(C(F)(F)F)cc(C(F)(F)F)c2)C1C#Cc1ccccc1` (centres undefined), for which the Displacement in [3] is less than 10%. In addition, the inhibition in experiment [4] was found to be 29%.
Molecule `CCO/C(O)=C1\C(C)=NC(c2ccccc2)=C(C(=O)OCc2ccccc2)C1C#Cc1ccccc1` (centres undefined) registered a Displacement in experiment [1] of less than 10%.
Turning to `CCO/C(O)=C1\C(C)=NC(c2ccccc2)=C(C(=O)SCC)C1C#Cc1ccccc1` (centres undefined), in experiment [4], the inhibition is 17%.
Regarding `CCNC(=O)C1=C(C)NC(c2ccccc2)=C(C(=O)OCC)C1C#Cc1ccccc1` (centres undefined), the inhibition in experiment [4] came out at 19%.
Turning to `CCCO/C(O)=C1\C(C)=NC(c2ccccc2)=C(C(=O)OCc2ccccc2)C1C#Cc1ccccc1` (centres undefined), the inhibition in experiment [2] is 21%; in experiment [4] it was 16%.
The molecule `CCOC(=O)C1=C(c2ccccc2)N=C(C)/C(=C(/O)OC(C)(C)C)C1C#Cc1ccccc1` (centres undefined) came in with an inhibition in experiment [4] of 20%.
On to `CCOCN1C(C)=C(C(=O)OCC)C(C#Cc2ccccc2)C(C(=O)O)=C1c1ccccc1` (centres undefined), for which the Ki in [8] is more than 100 µM; in [9] it was 19.1 µM. The inhibition in experiment [4] was determined as 36%.
Regarding `CCO/C(O)=C1\C(C)=NC(c2ccccc2)=C(C(=O)OCCCc2ccccc2)C1C#Cc1ccccc1` (centres undefined), the Displacement in experiment [3] and in [1] was less than 10% throughout.
For the molecule `CCOC(=O)C1=C(C)NC(C)=C(C(=O)OC)C1C#Cc1ccccc1` (centres undefined), in experiment [10], the Selectivity ratio is 5.7.
Take `CCOCN1C(C)=C(C(=O)OCC)C(C#Cc2ccccc2)C(C(=O)OCC[Si](C)(C)C)=C1c1ccccc1` (centres undefined): the inhibition in experiment [2] was 13%; in experiment [4], 19%.
For `CCOC(=O)C1=C(c2ccccc2)N=C(C)/C(=C(/O)OCC)C1/C=C/c1ccc(N)cc1` (centres undefined), the inhibition in [4] came to 26%.
`CCOC(=O)C1=C(c2ccccc2)N=C(C)/C(=C(/O)OCC)C1c1cc2ccccc2o1` (centres undefined): the Displacement in experiment [1] is less than 10%.
Turning to `CCOC(=O)C1=C(c2ccccc2)N=C(C)/C(=C(/O)OCC)C1c1ccccc1` (centres undefined), in [1], the Displacement is less than 10%.
Turning to `CCO/C(O)=C1\C(C)=NC(c2ccccc2)=C(C(=O)OCc2cccc(I)c2)C1C#Cc1ccccc1` (centres undefined), the inhibition in experiment [2] came out at 14%; in [4], 19%.
`CCO/C(O)=C1\C(C)=NC(c2ccccc2)=C(C(=O)OCC[Si](C)(C)C)C1C#Cc1ccccc1` (centres undefined) came in with an inhibition in experiment [4] of 18%.
Same read-out and setting: in the case of `CCOC(=O)C1=C(c2ccccc2)N=C2CCCC(O)=C2C1C#Cc1ccccc1` (centres undefined) it was 22%; in that of `CCOC(=O)C1=C(c2ccccc2)N=C(C)/C(=C(/O)OCC)C1c1ccco1` (centres undefined), 45%.
On to `CCO/C(O)=C1\C(C)=NC(c2ccccc2)=C(C(=O)OCc2ccc(C(F)(F)F)cc2)C1C#Cc1ccccc1` (centres undefined), for which the figures for the inhibition in experiment [2] and in experiment [4] were 32% and 15%, respectively.
As to `CCOC(=O)C1=C(c2ccccc2)NC(C)=C(C(C)=O)C1C#Cc1ccccc1` (centres undefined), in experiment [4], the inhibition turned out to be 17%.
For `CCO/C(O)=C1\C(CC)=NC(c2ccccc2)=C(C(=O)OCc2ccccc2)C1C#Cc1ccccc1` (centres undefined), the Displacement in experiment [1] was less than 10%. Moreover, the inhibition in experiment [2] was found to be 25%.
In the case of `COC(=O)C1=C2C=CN(C)C=C2c2nc(-c3ccccc3)nn2C1`, the affinity in experiment [8], expressed as Ki, was 0.013 µM.
As for `Cc1ccc(-c2oc3ccc(Cl)cc3c(=O)c2Cl)c(OC(C)C)c1`, the figures for the Ki in [5] and in [9] were more than 100 µM and 100 µM, respectively.
